In ChEMBL document CHEMBL1124607, “Studies on antitumor agents. 8. Antitumor activities of O-alkyl derivatives of 2'-deoxy-5-(trifluoromethyl)uridine and 2'-deoxy-5-fluorouridine” (1989):

Species on record: Mus musculus
Experiment: Antitumor activity against transplanted tumor sarcoma 180 expressed as effective dose.
Format: functional
Summary of the method: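 Male ICR mice, five weeks old, implanted s.c. in the axilla with 5×10^6 sarcoma 180 cells. Starting 24 h after implant, compounds were given orally once daily for 7 consecutive days as a suspension in 0.5% CMC with 0.1% Tween 80. Seven mice per dose. Tumors were excised and weighed on day 10, and inhibition was taken from treated/control tumor weight.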

Structure (SMILES): O=C(c1ccccc1)n1c(=O)c(C(F)(F)F)cn([C@H]2C[C@H](OCc3ccccc3)[C@@H](CO)O2)c1=O
- ED50: 26 mg/kg/day

Structure (SMILES): CCO[C@H]1C[C@H](n2cc(F)c(=O)[nH]c2=O)O[C@@H]1CO
- ED50: > 40 mg/kg/day

Structure (SMILES): O=c1[nH]c(=O)n([C@H]2C[C@H](O)[C@@H](COCc3ccc(Cl)cc3)O2)cc1C(F)(F)F
- ED50: 14 mg/kg/day

Structure (SMILES): O=C(c1ccccc1)n1c(=O)c(C(F)(F)F)cn([C@H]2C[C@H](O)[C@@H](COCc3ccccc3)O2)c1=O
- ED50: 26 mg/kg/day

Structure (SMILES): O=c1[nH]c(=O)n([C@H]2C[C@H](OCc3ccc(Cl)cc3)[C@@H](CO)O2)cc1C(F)(F)F
- ED50: < 10 mg/kg/day

Structure (SMILES): COc1ccc(COC[C@H]2O[C@@H](n3cc(C(F)(F)F)c(=O)[nH]c3=O)C[C@@H]2O)cc1
- ED50: > 40 mg/kg/day

Structure (SMILES): O=c1[nH]c(=O)n([C@H]2C[C@H](OCc3ccccc3)[C@@H](COCc3ccccc3)O2)cc1C(F)(F)F
- ED50: > 40 mg/kg/day

Structure (SMILES): O=c1c(C(F)(F)F)cn([C@H]2C[C@H](O)[C@@H](CO)O2)c(=O)n1Cc1ccccc1
- ED50: > 40 mg/kg/day

Structure (SMILES): O=c1[nH]c(=O)n([C@H]2C[C@H](O)[C@@H](COCc3ccccc3)O2)cc1C(F)(F)F
- ED50: 15 mg/kg/day

Structure (SMILES): O=c1[nH]c(=O)n([C@H]2C[C@H](O)[C@@H](CO)O2)cc1C(F)(F)F [TRIFLURIDINE]
- ED50: 63 mg/kg/day

Structure (SMILES): CCO[C@H]1C[C@H](n2cc(C(F)(F)F)c(=O)n(C(=O)c3ccccc3)c2=O)O[C@@H]1CO
- ED50: 37 mg/kg/day

Structure (SMILES): O=c1[nH]c(=O)n([C@H]2C[C@H](O)[C@@H](CO)O2)cc1F [FLOXURIDINE]
- ED50: 84 mg/kg/day

Structure (SMILES): Cc1cccc(COC[C@H]2O[C@@H](n3cc(C(F)(F)F)c(=O)[nH]c3=O)C[C@@H]2O)c1
- ED50: 28 mg/kg/day

Structure (SMILES): Cc1cccc(CO[C@H]2C[C@H](n3cc(C(F)(F)F)c(=O)[nH]c3=O)O[C@@H]2CO)c1
- ED50: 36 mg/kg/day

Structure (SMILES): CCOC[C@H]1O[C@@H](n2cc(C(F)(F)F)c(=O)[nH]c2=O)C[C@@H]1OCC
- ED50: 25 mg/kg/day

Structure (SMILES): Cc1ccccc1COC[C@H]1O[C@@H](n2cc(C(F)(F)F)c(=O)[nH]c2=O)C[C@@H]1O
- ED50: > 40 mg/kg/day

Structure (SMILES): COc1ccc(CO[C@H]2C[C@H](n3cc(C(F)(F)F)c(=O)[nH]c3=O)O[C@@H]2CO)cc1
- ED50: > 40 mg/kg/day

Structure (SMILES): O=c1nc(OCc2ccccc2)c(C(F)(F)F)cn1[C@H]1C[C@H](O)[C@@H](CO)O1
- ED50: > 40 mg/kg/day

Structure (SMILES): CCOC[C@H]1O[C@@H](n2cc(C(F)(F)F)c(=O)n(C(=O)c3ccccc3)c2=O)C[C@@H]1O
- ED50: 23 mg/kg/day

Structure (SMILES): CCOC[C@H]1O[C@@H](n2cc(C(F)(F)F)c(=O)[nH]c2=O)C[C@@H]1O
- ED50: 14 mg/kg/day

Structure (SMILES): O=c1[nH]c(=O)n([C@H]2C[C@H](OCc3ccccc3)[C@@H](CO)O2)cc1F
- ED50: 12 mg/kg/day

Structure (SMILES): CCOC[C@H]1O[C@@H](n2cc(F)c(=O)[nH]c2=O)C[C@@H]1O
- ED50: 39 mg/kg/day

Structure (SMILES): CCO[C@H]1C[C@H](n2cc(C(F)(F)F)c(=O)[nH]c2=O)O[C@@H]1CO
- ED50: 15 mg/kg/day

Structure (SMILES): O=c1[nH]c(=O)n([C@H]2C[C@H](OCc3ccccc3)[C@@H](CO)O2)cc1C(F)(F)F
- ED50: 13 mg/kg/day

Structure (SMILES): O=c1[nH]c(=O)n([C@H]2C[C@H](O)[C@@H](COCc3ccccc3)O2)cc1F
- ED50: 16 mg/kg/day

Structure (SMILES): Cc1ccccc1CO[C@H]1C[C@H](n2cc(C(F)(F)F)c(=O)[nH]c2=O)O[C@@H]1CO
- ED50: 40 mg/kg/day
